Experimental data: ChEMBL document CHEMBL1240482, “Synthesis and antiproliferative evaluation of certain indeno[1,2-c]quinoline derivatives. Part 2” (J Med Chem, 2010)
Calls of active or inactive are those of the source. No cut-off for these calls is given here.

How the values were obtained:
Mus musculus [1] = experiment: Toxicity to BALB/c mouse assessed as change in glutamic pyruvate transaminase at 20 mg/kg, iv; type: organism-based; set-up: dose 20 mg/kg, route intravenous; conditions: in vivo
Procedure, shortened: (§1)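 BALB/c mice, 3 per group, randomized by body weight (stratified). Dosed iv via tail vein at 10, 20 or 40 mg/kg in PEG 400/ethanol/water (20/20/60), once every 3 days for 2 weeks; solvent controls. Weighed throughout. After a 24 h fast, heart blood was drawn under ether; GOT, GPT, BUN and creatinine were measured on an analyzer. Liver and kidney taken for H&E.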

[2] = Cmax in CD1 mouse at 20 mg/ kg, po; type: ADME, organism-based; set-up: dose 20 mg/ kg, route oral; conditions: in vivo
Procedure, shortened: (§2)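 Male CD-1 (Crl.) mice, 22-24 g, fasted 4 h before dosing; single oral gavage of 20 mg/kg as a suspension in 0.5% methylcellulose/water, 10 mL/kg. Cardiac-puncture plasma (K-EDTA) taken predose to 27 h, three mice per time point; LC-MS/MS quantification.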

Detroit 551 [3] = experiment: Selectivity index, ratio of IC50 for human Detroit 551 cells to IC50 for human BT-483 cells; type: functional
[4] = Cytotoxicity against human SKHep cells after 48 hrs by MTT assay; type: functional
Procedure, shortened: (§3)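 Cells grown in DMEM with 10% FBS at 37 °C and 5% CO2, seeded at 5 × 10^3 per well and allowed 24 h before drug. Serial dilutions from DMSO stocks applied for 48 h. MTT (2 mg/mL in PBS) added for 2 h, formazan dissolved in DMSO, absorbance read at 570 nm. GI50 interpolated by linear regression from at least three points in the 20-80% range; three independent experiments.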

[5] = Cell cycle arrest in human BT-483 cells assessed as accumulation at sub-G1 phase at 1 uM after 24 hrs by flow cytometry; type: functional, cell-based
Procedure, shortened: (§4)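 BT483 cells exposed to 0, 1, 3 or 10 μM for 24 h, then stained with propidium iodide and analysed for DNA content by flow cytometry. The subdiploid (sub-G1) peak, expressed as a percentage of the whole population, is scored as apoptotic.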

A549 = experiment: Cytotoxicity against human A549 cells after 48 hrs by MTT assay; type: functional; conditions: A549, 48 h; procedure, shortened: as §3
BT-483 = experiment: Antitumor activity against human BT-483 cells xenografted in BALB/c athymic mouse assessed as reduction in tumor size at 10 to 20 mg/kg, iv; type: functional, organism-based
Procedure, shortened: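 Balb/C athymic nude mice, 6-8 weeks, about 20 g, given subcutaneous BT483 breast cancer cells. Once tumours averaged about 500 mm3, dosed iv at 10 or 20 mg/kg once daily for 14 days, in a cosolvent formulation diluted in 5% dextrose; vehicle controls; three animals per group. Caliper volume taken as width × length × height.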

[6] = Half life in CD1 mouse at 20 mg/ kg, po; type: ADME, organism-based; set-up: dose 20 mg/ kg, route oral; conditions: in vivo; procedure, shortened: as §2
[7] = AUC (0 to infinity) in CD1 mouse at 20 mg/ kg, po; type: ADME, organism-based; set-up: time infinity, dose 20 mg/ kg, route oral; conditions: plasma; procedure, shortened: as §2
HeLa [8] = experiment: Selectivity index, ratio of IC50 for human Detroit 551 cells to IC50 for human HeLa cells; type: functional
[9] = Half life in CD1 mouse at 2 mg/ kg, iv; type: ADME, organism-based; set-up: dose 2 mg/ kg, route intravenous; conditions: in vivo
Procedure, shortened: (§5)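 Fasted male CD-1 (Crl.) mice, 22-24 g; single tail-vein bolus of 2.0 mg/kg in PEG400/ethanol/water (30/5/65), 10 mL/kg. Cardiac-puncture blood into K-EDTA at 0-27 h, three mice per time point; plasma analysed by LC-MS/MS after acetonitrile precipitation. Parameters calculated from mean plasma concentrations.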

[10] = Cytotoxicity against human Detroit 551 cells after 48 hrs by MTT assay; type: cell-based; procedure, shortened: as §3
[11] = Cell cycle arrest in human BT-483 cells assessed as accumulation at sub-G1 phase at 3 uM after 24 hrs by flow cytometry; type: functional, cell-based; procedure, shortened: as §4
[12] = Inhibition of human topoisomerase 2 assessed as decrease in pBR322 mobility on agarose gel by electrophoresis
Procedure, shortened: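 Enzyme preincubated with compound before DNA addition; reaction run 30 min at 37 °C and stopped with SDS. Products resolved on 1% agarose, stained with ethidium bromide, quantified by densitometry.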

Mus musculus [13] = experiment: Toxicity to BALB/c mouse assessed as change in glutamic oxalacetic transaminase at 20 mg/kg, iv; type: organism-based; set-up: dose 20 mg/kg, route intravenous; conditions: in vivo; procedure, shortened: as §1
[14] = Volume of distribution at steady state in CD1 mouse at 2 mg/ kg, iv; type: ADME, organism-based; set-up: dose 2 mg/ kg, route intravenous; conditions: in vivo, read-out: Vdss; procedure, shortened: as §5
SAS [15] = experiment: Selectivity index, ratio of IC50 for human Detroit 551 cells to IC50 for human SAS cells; type: functional
[16] = Mean retention time in CD1 mouse at 2 mg/ kg, iv; type: ADME, organism-based; set-up: dose 2 mg/ kg, route intravenous; conditions: in vivo; procedure, shortened: as §5
[17] = Cell cycle arrest in human BT-483 cells assessed as accumulation at sub-G1 phase at 10 uM after 24 hrs by flow cytometry; type: functional, cell-based; procedure, shortened: as §4
Mus musculus [18] = experiment: Toxicity to BALB/c mouse assessed as survival rate at 10 mg/kg, iv; type: organism-based; set-up: dose 10 mg/kg, route intravenous; conditions: in vivo
Procedure, shortened: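 Balb/C athymic nude mice (6-8 weeks, ~20 g) bearing subcutaneous BT483 breast xenografts (0.5 × 10^6 cells). Treatment began at ~500 mm3 tumour volume: cosolvent formulation diluted in 5% dextrose, iv at 10 or 20 mg/kg once daily for 14 days; controls received vehicle. 3 animals per group. Survival was assessed by Kaplan-Meier analysis at study end, p < 0.05.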

[19] = Cytotoxicity against human BT-483 cells after 48 hrs by MTT assay; type: functional; conditions: BT-483, 48 h; procedure, shortened: as §3
[20] = Tmax in CD1 mouse at 20 mg/ kg, po; type: ADME, organism-based; set-up: dose 20 mg/ kg, route oral; conditions: in vivo; procedure, shortened: as §2
Detroit 551 [21] = experiment: Selectivity index, ratio of IC50 for human Detroit 551 cells to IC50 for human PC3 cells; type: functional
[22] = Apparent volume of distribution in CD1 mouse at 2 mg/ kg, iv; type: ADME, organism-based; set-up: dose 2 mg/ kg, route intravenous; conditions: in vivo, read-out: Vz; procedure, shortened: as §5
[23] = Clearance in CD1 mouse at 2 mg/ kg, iv; type: ADME, organism-based; set-up: dose 2 mg/ kg, route intravenous; conditions: in vivo; procedure, shortened: as §5
SAS [24] = experiment: Cytotoxicity against human SAS cells after 48 hrs by MTT assay; type: functional; procedure, shortened: as §3
Nucleic Acid = experiment: Binding affinity to pBR322; type: nucleic-acid assay; conditions: Escherichia coli
Detroit 551 [25] = experiment: Selectivity index, ratio of IC50 for human Detroit 551 cells to IC50 for human A549 cells; type: functional
HeLa [26] = experiment: Cytotoxicity against human HeLa cells after 48 hrs by MTT assay; type: functional; procedure, shortened: as §3
[27] = Mean retention time in CD1 mouse at 20 mg/ kg, po; type: ADME, organism-based; set-up: dose 20 mg/ kg, route oral; conditions: in vivo; procedure, shortened: as §2

## COc1ccc2c(c1)/C(=N\OCCN1CCCC1)c1c-2c(O)nc2ccccc12
Mus musculus [1]
  Activity: Non-toxic
[2]
  Cmax: 63 ng/mL
Detroit 551 [3]
  RatioGI50: 15.75
[4]
  GI50: 1240 nM
[5]
  Activity: 43%
A549
  GI50: 890 nM
BT-483
  Activity: Active
[6]
  half-life: 2.2 h
[7]
  AUC(0-inf): 187 ng·h/mL
HeLa [8]
  RatioGI50: 54.09
[9]
  half-life: 1.5 h
[10]
  GI50 at 48 h: 12400 nM
[11]
  Activity: 58%
[12]
  IC50: 8260 nM
Mus musculus [13]
  Activity: Non-toxic
[14]
  Vd: 12.3 L/kg
SAS [15]
  RatioGI50: 14.81
[16]
  MRT: 1.1 h
[17]
  Activity: 88%
Mus musculus [18]
  Activity: Non-toxic
[19]
  GI50: 790 nM
[20]
  Tmax: 1 h
Detroit 551 [21]
  RatioGI50: 6.8
[22]
  Vd: 25.5 L/kg
[23]
  clearance: 193 mL/min/kg
SAS [24]
  GI50: 840 nM
Nucleic Acid
  Activity: Active
Detroit 551 [25]
  RatioGI50: 13.98
HeLa [26]; read-out: GI50
  GI50: 230 nM
HeLa [26]; read-out: pGI50 (converted)
  GI50: 229 nM
[27]
  MRT: 3.4 h
